# Measured values collected from several papers.
# Protocols differ between the studies behind these lines.
# Cell line: MDA-MB-231
# Read-out: cell growth or viability
SMILES,assay,conditions,endpoint,value
O=C(/C=C/c1ccc(F)cc1)Nc1cc(-c2ccnc(N3CCC(O)CC3)c2)ccn1,MTT,5 µM,inhibition,63%
C[C@@H]1CC[C@@H]([C@@](O)(CNCc2cccc3ccccc23)COCc2ccccc2)[C@H](OCc2ccccc2)C1,MTT,"30 µM, 72 h",inhibition,91.2%
O=C(C=Cc1ccccc1)Nc1cccc(-c2ccnc(N3CCOCC3)c2)c1,MTT,5 µM,inhibition,49%
COc1cc2c3c(n(CCCn4ccnc4)c(=O)c2cc1OC)-c1nc2c(cc1C3=O)OCO2,MTS,72 h,IC50,1510 nM
Nc1ccccc1NC(=O)c1ccc(CNc2ccc(NC3=C(Cl)C(=O)c4cccnc4C3=O)cc2)cc1,MTT,48 h,IC50,1070 nM
CC(=NNC(=O)COc1ccc2c(C)c(Cc3ccccc3)c(=O)oc2c1C)c1ccc(Br)cc1,MTT,31.25 µg/mL,viability,48.2%
C#Cc1nc(C2=C(C)C(O)CC2)cs1 (stereo not drawn),,,CC50,3200 nM
CC(C)CS(=O)(=O)NCc1cccc(-c2ccc3c(NC(=O)CC4CC4)n[nH]c3c2)c1,ATP luminescence,48 h,IC50,60000 nM
CCNC(=S)NNC(=O)COc1ccc2c(C)c(CC)c(=O)oc2c1C,MTT,1000 µg/mL,viability,4.73%
C[C@@H]1CC[C@@H]([C@](C)(O)CNCc2ccccc2)[C@H](OCc2ccccc2)C1,MTT,"30 µM, 72 h",inhibition,78.9%
Cc1c(Cc2ccccc2)c(=O)oc2c(C)c(OCC(=O)NN=Cc3ccc(Cl)cc3)ccc12,MTT,62.5 µg/mL,viability,47.1%
Cc1cc(NC(=O)C=Cc2ccccc2)cc(-c2ccnc(N3CCC(CO)CC3)c2)c1,MTT,5 µM,inhibition,59.8%
C[C@@H]1CC[C@@H]([C@](C)(O)CNCc2cccc(F)c2)[C@H](OCc2ccccc2)C1,MTT,"30 µM, 72 h",inhibition,96.1%
Cc1cc(NC(=O)C=Cc2ccccc2)cc(-c2ccnc(N3CCC(O)CC3)c2)c1,MTT,5 µM,inhibition,55%
C=CCNC(=S)NNC(=O)COc1ccc2c(C)c(CC)c(=O)oc2c1C,MTT,500 µg/mL,viability,3%
C[C@@H]1CC[C@@H]([C@@](O)(CNCc2ccccc2)COCc2ccc(F)cc2)[C@H](OCc2ccc(F)cc2)C1,MTT,"10 µM, 72 h",inhibition,97.9%
Cc1c(Cc2ccccc2)c(=O)oc2c(C)c(OCC(=O)NN=Cc3ccco3)ccc12,MTT,31.25 µg/mL,viability,15.3%
Cc1cc(NC(=O)C=Cc2ccccc2)cc(-c2ccnc(N3CCOCC3)c2)c1,MTT,5 µM,inhibition,17.7%
COc1ccc(CNC[C@](O)(COCc2ccc(F)cc2)[C@@H]2CC[C@@H](C)C[C@H]2OCc2ccc(F)cc2)cc1,MTT,"10 µM, 72 h",inhibition,99.6%
O=C(C=Cc1ccccc1)Nc1cc(-c2ccnc(N3CCC(O)CC3)c2)ccn1,MTT,5 µM,inhibition,80.3%
O=C(O)c1ccccc1Nc1cccc(C(F)(F)F)c1,SRB,48 h,GI50,> 30000 nM
O=C(C=Cc1ccccc1)Nc1cccc(-c2ccnc(N3CCC(CO)CC3)c2)c1,MTT,5 µM,inhibition,67.4%
C=C(COCc1ccccc1)[C@@H]1CC[C@@H](C)C[C@H]1OCc1ccccc1,MTT,"30 µM, 72 h",inhibition,28.1%
C=CC(=O)c1cccnc1Nc1cc(C(F)(F)F)ccc1OC,SRB,48 h,GI50,10500 nM
CCc1c(C)c2ccc(OCC(=O)NN=Cc3ccc([N+](=O)[O-])cc3)cc2oc1=O,MTT,31.25 µg/mL,viability,36.3%
C[C@@H]1CC[C@@H]([C@](C)(O)Cn2cnc3ccccc32)[C@H](OCc2ccccc2)C1,MTT,"30 µM, 72 h",inhibition,83.2%
C=CC(=O)NC1CCN(c2ncc3ncnc(Nc4ccc(Oc5ccc6c(c5)ncn6C)c(C)c4)c3n2)CC1,,,EC50,328 nM
Nc1ccccc1NC(=O)c1ccc(CNc2ccc(NC3=C(Cl)C(=O)c4ncccc4C3=O)cc2)cc1,MTT,48 h,IC50,2440 nM
CCc1c(C)c2ccc(OCC(=O)NNC(=S)Nc3ccccc3)c(C)c2oc1=O,MTT,500 µg/mL,viability,4.23%
COc1cc2c3c(n(CCCN4CCOCC4)c(=O)c2cc1OC)-c1nc2c(cc1C3=O)OCO2,MTS,72 h,IC50,> 2000 nM
O=C(/C=C/c1cccc(F)c1)Nc1cc(-c2ccnc(N3CCC(O)CC3)c2)ccn1,MTT,5 µM,inhibition,75.8%
CCNCCCn1c2c(c3cc(OC)c(OC)cc3c1=O)C(=O)c1cc3c(nc1-2)OCO3,MTS,72 h,IC50,476 nM
C=C(COCc1ccc(F)cc1)[C@@H]1CC[C@@H](C)C[C@H]1OCc1ccc(F)cc1,MTT,"30 µM, 72 h",inhibition,25%
